According to the M2OR odorant receptor database:

Tests used:
Conditions in all cases: stereoisomer not certain
UniProt Q7TR71 = molecular target: T1, UniProt Q7TR71
T1 sequence (whole entry): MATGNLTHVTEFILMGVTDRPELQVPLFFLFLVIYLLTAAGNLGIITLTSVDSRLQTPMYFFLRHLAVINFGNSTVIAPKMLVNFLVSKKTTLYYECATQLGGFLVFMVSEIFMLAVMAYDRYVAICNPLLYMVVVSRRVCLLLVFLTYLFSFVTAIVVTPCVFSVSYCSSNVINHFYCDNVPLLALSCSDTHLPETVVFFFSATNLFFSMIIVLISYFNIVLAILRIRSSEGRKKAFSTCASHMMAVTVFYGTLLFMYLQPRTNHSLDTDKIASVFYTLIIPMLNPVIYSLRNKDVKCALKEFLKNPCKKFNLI
Method in brief: (§1)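 Each entry records the cell line, G-protein, co-transfected protein and tags used. Methods varied with the source, often transient luciferase assays in mammalian cell lines. A receptor–molecule pair is called responsive (active) if the original authors judged its signal statistically different from baseline and non-responsive (inactive) otherwise.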

UniProt Q7TR79 = molecular target: T2, UniProt Q7TR79
T2 sequence (whole entry): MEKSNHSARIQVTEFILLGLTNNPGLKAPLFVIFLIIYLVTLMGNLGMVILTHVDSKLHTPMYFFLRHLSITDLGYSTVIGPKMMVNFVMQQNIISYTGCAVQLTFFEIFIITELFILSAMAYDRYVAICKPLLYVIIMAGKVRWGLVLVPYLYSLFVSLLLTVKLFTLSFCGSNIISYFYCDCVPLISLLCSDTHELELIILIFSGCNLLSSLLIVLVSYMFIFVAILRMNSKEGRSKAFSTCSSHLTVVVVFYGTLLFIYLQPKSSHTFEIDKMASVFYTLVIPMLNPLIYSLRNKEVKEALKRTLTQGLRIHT
Method in brief: as §1

UniProt Q7TRA3 = molecular target: T3, UniProt Q7TRA3
T3 sequence (whole entry): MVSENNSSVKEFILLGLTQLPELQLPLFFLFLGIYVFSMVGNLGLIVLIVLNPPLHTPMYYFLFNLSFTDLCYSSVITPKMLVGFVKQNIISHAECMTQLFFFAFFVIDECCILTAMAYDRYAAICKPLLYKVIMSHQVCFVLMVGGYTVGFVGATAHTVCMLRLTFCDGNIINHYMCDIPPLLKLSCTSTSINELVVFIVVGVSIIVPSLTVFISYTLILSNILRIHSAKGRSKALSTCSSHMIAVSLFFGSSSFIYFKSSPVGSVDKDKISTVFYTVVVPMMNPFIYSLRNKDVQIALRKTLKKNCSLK
Method in brief: as §1

UniProt Q7TRE4 = molecular target: T4, UniProt Q7TRE4
T4 sequence (whole entry): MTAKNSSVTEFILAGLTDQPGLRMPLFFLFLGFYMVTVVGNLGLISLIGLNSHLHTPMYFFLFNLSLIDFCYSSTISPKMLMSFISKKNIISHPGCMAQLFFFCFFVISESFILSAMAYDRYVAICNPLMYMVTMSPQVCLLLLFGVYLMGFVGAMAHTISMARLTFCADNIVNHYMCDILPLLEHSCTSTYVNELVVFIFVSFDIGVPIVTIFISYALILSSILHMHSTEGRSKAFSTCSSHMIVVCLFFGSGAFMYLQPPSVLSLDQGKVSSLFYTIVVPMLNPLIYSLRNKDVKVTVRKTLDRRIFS
Method in brief: as §1

UniProt Q7TRW1 = molecular target: T5, UniProt Q7TRW1
T5 sequence (whole entry): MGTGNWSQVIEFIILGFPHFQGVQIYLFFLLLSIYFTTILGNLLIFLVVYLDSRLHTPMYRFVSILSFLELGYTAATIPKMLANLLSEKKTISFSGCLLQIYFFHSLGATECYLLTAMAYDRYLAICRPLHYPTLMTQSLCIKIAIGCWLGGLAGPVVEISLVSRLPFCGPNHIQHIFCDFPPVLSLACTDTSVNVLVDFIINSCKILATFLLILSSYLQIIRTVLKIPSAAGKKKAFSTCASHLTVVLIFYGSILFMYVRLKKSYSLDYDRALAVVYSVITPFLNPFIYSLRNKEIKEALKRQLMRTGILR
Method in brief: as §1

UniProt Q7TRX0 = molecular target: T6, UniProt Q7TRX0
T6 sequence (whole entry): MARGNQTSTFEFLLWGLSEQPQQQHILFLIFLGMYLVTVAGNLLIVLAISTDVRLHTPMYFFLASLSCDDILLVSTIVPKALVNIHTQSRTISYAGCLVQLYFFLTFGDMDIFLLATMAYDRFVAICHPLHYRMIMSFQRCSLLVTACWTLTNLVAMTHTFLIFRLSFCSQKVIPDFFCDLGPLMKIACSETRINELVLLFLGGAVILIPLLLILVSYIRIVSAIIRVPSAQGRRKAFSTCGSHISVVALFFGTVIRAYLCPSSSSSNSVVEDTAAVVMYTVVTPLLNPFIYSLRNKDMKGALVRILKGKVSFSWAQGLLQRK
Method in brief: as §1

UniProt Q8VEU7 = molecular target: T7, UniProt Q8VEU7
T7 sequence (whole entry): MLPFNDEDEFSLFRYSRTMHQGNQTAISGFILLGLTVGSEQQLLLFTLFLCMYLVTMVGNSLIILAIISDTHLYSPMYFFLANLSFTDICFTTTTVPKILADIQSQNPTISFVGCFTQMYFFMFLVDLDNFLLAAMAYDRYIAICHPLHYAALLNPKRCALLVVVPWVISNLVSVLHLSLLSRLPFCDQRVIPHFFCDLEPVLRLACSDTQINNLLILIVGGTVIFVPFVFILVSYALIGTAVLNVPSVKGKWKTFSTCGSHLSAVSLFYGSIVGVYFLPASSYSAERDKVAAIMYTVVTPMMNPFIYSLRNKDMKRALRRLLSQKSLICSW
Method in brief: as §1

UniProt Q8VF05 = molecular target: T8, UniProt Q8VF05
T8 sequence (whole entry): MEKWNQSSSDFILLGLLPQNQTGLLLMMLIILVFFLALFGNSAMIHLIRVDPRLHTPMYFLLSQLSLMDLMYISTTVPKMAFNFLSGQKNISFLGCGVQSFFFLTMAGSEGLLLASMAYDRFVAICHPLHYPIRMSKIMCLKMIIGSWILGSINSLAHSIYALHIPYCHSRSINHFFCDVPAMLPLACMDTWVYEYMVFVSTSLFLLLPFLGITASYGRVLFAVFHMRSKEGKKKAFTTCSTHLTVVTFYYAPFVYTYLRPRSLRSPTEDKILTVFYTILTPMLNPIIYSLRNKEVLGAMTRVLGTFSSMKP
Method in brief: as §1

With CCCCCC(=O)CC the “odorant receptor agonist call” value (UniProt Q7TR71) was “inactive”, the “odorant receptor agonist call” value (UniProt Q7TR79) was “inactive” and the “odorant receptor agonist call” value (UniProt Q7TRA3) was “inactive”. The “odorant receptor agonist call” value (UniProt Q7TRE4) was “inactive”, the “odorant receptor agonist call” value (UniProt Q7TRW1) was “inactive” and the “odorant receptor agonist call” value (UniProt Q7TRX0) was “active”. For the same compound, the “odorant receptor agonist call” value (UniProt Q8VEU7) was “inactive” and the “odorant receptor agonist call” value (UniProt Q8VF05) was “active”.
For CCCCCCCCCCO, the “odorant receptor agonist call” value (UniProt Q7TR71) was “inactive”, the “odorant receptor agonist call” value (UniProt Q7TR79) was “inactive” and the “odorant receptor agonist call” value (UniProt Q7TRA3) was “inactive”. The “odorant receptor agonist call” value (UniProt Q7TRE4) was “inactive”, the “odorant receptor agonist call” value (UniProt Q7TRW1) was “inactive” and the “odorant receptor agonist call” value (UniProt Q7TRX0) was “inactive”. For the same compound, the “odorant receptor agonist call” value (UniProt Q8VEU7) was “inactive” and the “odorant receptor agonist call” value (UniProt Q8VF05) was “inactive”.
With CCCCCOC(=O)CCCCC the “odorant receptor agonist call” value (UniProt Q7TR71) was “inactive”, the “odorant receptor agonist call” value (UniProt Q7TR79) was “inactive” and the “odorant receptor agonist call” value (UniProt Q7TRA3) was “inactive”. For the same compound, the “odorant receptor agonist call” value (UniProt Q7TRE4) was “inactive”, the “odorant receptor agonist call” value (UniProt Q7TRW1) was “inactive” and the “odorant receptor agonist call” value (UniProt Q7TRX0) was “inactive”. For the same compound, the “odorant receptor agonist call” value (UniProt Q8VEU7) was “inactive” and the “odorant receptor agonist call” value (UniProt Q8VF05) was “inactive”.
For CCCCC(C)=O, the “odorant receptor agonist call” value (UniProt Q7TR71) was “inactive”, the “odorant receptor agonist call” value (UniProt Q7TR79) was “inactive” and the “odorant receptor agonist call” value (UniProt Q7TRA3) was “inactive”. The “odorant receptor agonist call” value (UniProt Q7TRE4) was “inactive”, the “odorant receptor agonist call” value (UniProt Q7TRW1) was “inactive” and the “odorant receptor agonist call” value (UniProt Q7TRX0) was “inactive”. For the same compound, the “odorant receptor agonist call” value (UniProt Q8VEU7) was “inactive” and the “odorant receptor agonist call” value (UniProt Q8VF05) was “active”.
With CCOC(=O)C(C)C the “odorant receptor agonist call” value (UniProt Q7TR71) was “inactive”, the “odorant receptor agonist call” value (UniProt Q7TR79) was “inactive” and the “odorant receptor agonist call” value (UniProt Q7TRA3) was “inactive”. For the same compound, the “odorant receptor agonist call” value (UniProt Q7TRE4) was “inactive”, the “odorant receptor agonist call” value (UniProt Q7TRW1) was “inactive” and the “odorant receptor agonist call” value (UniProt Q7TRX0) was “inactive”. The “odorant receptor agonist call” value (UniProt Q8VEU7) was “inactive” and the “odorant receptor agonist call” value (UniProt Q8VF05) was “active”.
For CC(=O)OCC=C(C)C, the “odorant receptor agonist call” value (UniProt Q7TR71) was “inactive”, the “odorant receptor agonist call” value (UniProt Q7TR79) was “inactive” and the “odorant receptor agonist call” value (UniProt Q7TRA3) was “inactive”. The “odorant receptor agonist call” value (UniProt Q7TRE4) was “inactive”, the “odorant receptor agonist call” value (UniProt Q7TRW1) was “inactive” and the “odorant receptor agonist call” value (UniProt Q7TRX0) was “inactive”. The “odorant receptor agonist call” value (UniProt Q8VEU7) was “inactive” and the “odorant receptor agonist call” value (UniProt Q8VF05) was “active”.
With O=C(c1ccccc1)c1ccccc1 the “odorant receptor agonist call” value (UniProt Q7TR71) was “inactive”, the “odorant receptor agonist call” value (UniProt Q7TR79) was “inactive” and the “odorant receptor agonist call” value (UniProt Q7TRA3) was “active”. For the same compound, the “odorant receptor agonist call” value (UniProt Q7TRE4) was “inactive”, the “odorant receptor agonist call” value (UniProt Q7TRW1) was “inactive” and the “odorant receptor agonist call” value (UniProt Q7TRX0) was “inactive”. The “odorant receptor agonist call” value (UniProt Q8VEU7) was “inactive” and the “odorant receptor agonist call” value (UniProt Q8VF05) was “inactive”.
For CCCCCCOC(C)=O, the “odorant receptor agonist call” value (UniProt Q7TR71) was “inactive”, the “odorant receptor agonist call” value (UniProt Q7TR79) was “inactive” and the “odorant receptor agonist call” value (UniProt Q7TRA3) was “inactive”. For the same compound, the “odorant receptor agonist call” value (UniProt Q7TRE4) was “inactive”, the “odorant receptor agonist call” value (UniProt Q7TRW1) was “inactive” and the “odorant receptor agonist call” value (UniProt Q7TRX0) was “inactive”. The “odorant receptor agonist call” value (UniProt Q8VEU7) was “inactive” and the “odorant receptor agonist call” value (UniProt Q8VF05) was “inactive”.
In the case of CCCCC(=O)CC, the “odorant receptor agonist call” value (UniProt Q7TR71) is reported as “inactive”, the “odorant receptor agonist call” value (UniProt Q7TR79) is reported as “inactive” and the “odorant receptor agonist call” value (UniProt Q7TRA3) is reported as “inactive”. The “odorant receptor agonist call” value (UniProt Q7TRE4) was “inactive”, the “odorant receptor agonist call” value (UniProt Q7TRW1) was “inactive” and the “odorant receptor agonist call” value (UniProt Q7TRX0) was “inactive”. For the same compound, the “odorant receptor agonist call” value (UniProt Q8VEU7) was “inactive” and the “odorant receptor agonist call” value (UniProt Q8VF05) was “active”.
With CCCCCCCCS the “odorant receptor agonist call” value (UniProt Q7TR71) was “inactive”, the “odorant receptor agonist call” value (UniProt Q7TR79) was “inactive” and the “odorant receptor agonist call” value (UniProt Q7TRA3) was “inactive”. For the same compound, the “odorant receptor agonist call” value (UniProt Q7TRE4) was “inactive”, the “odorant receptor agonist call” value (UniProt Q7TRW1) was “inactive” and the “odorant receptor agonist call” value (UniProt Q7TRX0) was “inactive”. For the same compound, the “odorant receptor agonist call” value (UniProt Q8VEU7) was “inactive” and the “odorant receptor agonist call” value (UniProt Q8VF05) was “inactive”.
